# STEP inh: blocks human striatal-enriched tyrosine phosphatase; P54829; recombinant STEP, OMFP fluorogenic substrate, fluorescence; inhibition, % at 20 µM; hit rate 0.25% among 360,000;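 active = inhibition at 20 µM, scaled per plate between control wells, above about 37%, limit read from the data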
#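 System: STEP phosphatase, cell-free reaction; Buffer or medium: Bis-Tris pH 6.0 buffer with DTT, detergent; Incubation: 20 min at room temperature, dark; Measured by: fluorescence, 480/540 nm.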
# Scp1 inh: Scp-1 (human) phosphatase inhibition; Recombinant Scp1, phosphopeptide, malachite green phosphate absorbance; inhibition, % at 20 µM; hit rate 0.88% among 340,000;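 active = inhibition above about 50% at 20 µM, limit read from the data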
# Target sequence (Q9GZU7 76-261 limits assumed): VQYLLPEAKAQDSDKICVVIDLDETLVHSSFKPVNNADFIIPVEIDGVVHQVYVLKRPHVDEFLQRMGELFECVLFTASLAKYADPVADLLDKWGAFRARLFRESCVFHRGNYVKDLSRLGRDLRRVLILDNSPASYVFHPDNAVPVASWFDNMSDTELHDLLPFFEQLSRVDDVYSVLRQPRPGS
#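 Test system: SCP-1 catalytic domain; Buffer or medium: Acidic Tris acetate buffer with magnesium and detergent; Also added: Phosphorylated 17-residue peptide substrate; Compound: single 20 µM dose, 1% DMSO; Schedule: enzyme reaction 45 min at room temperature, colour 5 min, stabilisation 30 min; Signal: Phosphate-binding colour reagent, absorbance read at 630 nm.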
# DNMT1 inh: blocks human DNA methyltransferase DNMT1; P26358; DNMT1 molecular beacon, Hinp1I cleavage, fluorescence; inhibition (reported as % activation of signal), % at 10 µM; hit rate 0.83% among 360,000; AID 588458; in the data active = inhibition above about 50%
# NadD block: NadD (S. aureus) enzyme inhibition. hit rate 0.78% among 360,000. inhibition, % at 20 µM. purified NadD enzyme, colorimetric absorbance read-out; in the data active = inhibition above about 26%
# SUMO1 PPI mod: SUMO1-SIM interaction modulation; SUMO1 binding to a labelled peptide, TR-FRET, 1 h; inhibition, % at 20 µM; P63165; hit rate 0.33% among 360,000; AID 602429; in the data active = inhibition above about 37%
# Target sequence (P63165 whole entry, looked up): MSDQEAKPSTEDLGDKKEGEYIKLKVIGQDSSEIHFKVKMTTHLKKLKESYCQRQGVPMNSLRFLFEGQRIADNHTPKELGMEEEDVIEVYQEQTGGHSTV
# LMPTP block: LMPTP (human) inhibition | inhibition, % at 20 µM | hit rate 0.22% among 360,000 | recombinant LMPTP-A, OMFP fluorogenic substrate, fluorescence intensity | P24666;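 active = compounds that cut the enzyme signal by at least half of the control window in the single-dose screen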
# Target sequence (P24666 whole entry, looked up): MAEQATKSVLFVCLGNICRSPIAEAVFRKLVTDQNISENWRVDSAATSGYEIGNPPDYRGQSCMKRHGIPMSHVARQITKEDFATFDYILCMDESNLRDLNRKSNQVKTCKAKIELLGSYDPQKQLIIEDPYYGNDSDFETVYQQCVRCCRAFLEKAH
#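 Test system: LMPTP-A phosphatase enzyme; input: 0.625 nM LMPTP-A final; reagent: OMFP substrate, 400 µM final; compound dosing: 20 µM single dose, 3% DMSO; incubation: 50 min dark incubation at room temperature; measured by: endpoint fluorescence intensity from OMFP dephosphorylation; measure: % inhibition relative to no-enzyme and uninhibited control wells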
# Scp1 confirm: confirmation of human Scp-1 phosphatase inhibitors | AID 540281 | recombinant SCP-1 catalytic domain, phosphate release, malachite green absorbance | shares compounds with Scp1 inh | inhibition, % at 20 µM | hit rate 61% among 2,500
# MG interference: counter-screen for Scp-1 inhibitors: colorimetric interference; AID 540313; 2,500 tested, under 10 active; Colorimetric interference counterscreen, malachite green absorbance 630 nm; apparent inhibition (interference), % at 20 µM; shares compounds with Scp1 inh;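 note: compounds added after enzyme reaction finished so only phosphate colour detection is probed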
# Scp1 DSF: validation of human Scp-1 inhibitors by thermal shift binding; AID 540329; shares compounds with Scp1 inh; Recombinant SCP1, Sypro Orange thermal shift Tm; hit rate 25% among 1,500; thermal shift relative to vanadate control, % at 40 µM;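 active = substances whose mean melting-temperature shift, as a percentage of the reference inhibitor's shift, reaches about 5.3%, limit read from the data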
# Hits are given with their value; – = inactive; · = no result given. Compounds with a hit are over-represented: about 2.3% of the library has one in this group of screens.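 Rule for the calls, unless noted: active = inhibition of at least 30% at 20 µM; inactive = the rest.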
SMILES,STEP inh,Scp1 inh,DNMT1 inh,NadD block,SUMO1 PPI mod,LMPTP block,Scp1 confirm,MG interference,others
O=C(NCC1CCCO1)c1cc(-c2ccccc2F)no1 (centres undefined),–,52.3,–,–,–,–,–,–,
COc1ccc2nc(NC(=O)c3ccc(F)cc3)sc2c1,–,–,–,–,–,–,·,·,
COc1ccc(C(=O)C[C@@H]2OC3CCCCC3N2S(=O)(=O)c2ccc(C)cc2)cc1OC (some centres undefined),·,·,·,·,–,–,·,·,
O=C(Cn1cnc2c(nnn2-c2cccc(Cl)c2)c1=O)NCc1ccccc1,–,53,–,–,–,–,62,–,Scp1 DSF=–
O=C(COC(=O)c1ccc(NS(=O)(=O)c2cccs2)cc1)Nc1nc2c(F)c(F)c(F)cc2s1,–,51,–,50,–,–,65,–,Scp1 DSF=26
COc1ccc(-c2cc(-c3n[nH]c(=S)n3-c3cccc4ccccc34)[nH]n2)cc1,–,–,–,–,–,–,·,·,
CSCCC(C(=O)NC1CCCC1)n1c(C2CC2)nc2ccccc21 (centres undefined),·,·,·,·,–,–,·,·,
CCCn1c(=O)[nH]c(=O)c2c1nc(-c1ccccc1)n2CCN1CCOCC1,–,82,–,–,–,–,94,–,Scp1 DSF=–
O=c1oc(=S)oc2c1[C@H](c1ccc(Cl)cc1)O[C@H](C1CC1)C2,·,·,·,–,–,–,·,·,
Cn1c(NC(=O)CCC2CCCCC2)cc(=O)n(C)c1=O,–,–,–,–,–,–,–,–,
O=C(Cn1ncc(Cl)c(Cl)c1=O)NC1CCCCC1,–,–,–,–,–,–,·,·,
COc1cc(/C=C/c2cccc[n+]2C)ccc1OCC(=O)Nc1cccc(Cl)c1,–,70.3,–,–,–,–,32.4,–,Scp1 DSF=–
Cc1ccc(-c2nnn(CC(=O)NCC3CC3)n2)o1,–,–,–,–,–,–,·,·,
CCc1ccccc1NC(=O)c1cccc(NC(=O)/C=C/c2ccco2)c1,–,–,–,–,–,–,·,·,
N=c1nc2n(cc1F)C1OC(CO)C(O)C1O2 (centres undefined),–,72,–,–,–,–,–,–,
CCOc1cccc(/C=N/NC(=O)CC2C(=O)NN=C2C)c1O (centres undefined),–,–,–,–,–,–,–,–,
COc1cc(/C=N/NC(=O)CC2C(=O)NN=C2C)ccc1O (centres undefined),–,–,–,–,–,–,–,–,
CCN1CCN(c2ccc(NC(=O)c3cc4ccccc4cc3OC)cc2C)CC1,–,64.6,–,–,–,–,–,–,
O=C1CCCN1CCCNS(=O)(=O)c1ccc(F)c(F)c1,–,–,–,–,–,–,–,–,
CCC(NC(=O)Cn1cnc2c(=O)n(C)c(=O)n(C)c21)c1ccccc1 (centres undefined),–,–,–,–,–,–,–,–,
C[n+]1cccc(C(=O)NCC2CCCO2)c1 (centres undefined),–,59.9,–,–,–,–,–,–,
N#C/C(=C/c1ccc(-c2ccc(C(=O)O)c(Cl)c2)o1)C(=O)NCC1CCCO1 (centres undefined),–,105.9,–,–,–,–,55.0,–,Scp1 DSF=–
Cc1c(CCC(=O)O)c(=O)oc2c(C)c3occ(-c4ccc(Cl)cc4)c3cc12,–,64,–,–,–,88,77,–,Scp1 DSF=–
COc1ccc(-c2nc(CN3CCC(C(=O)N4CCOCC4)CC3)c(C)o2)cc1OC,–,–,–,–,–,–,·,·,
CN(C)C(=O)COC(=O)c1ccc(S(=O)(=O)NCc2ccco2)cc1,–,75.1,–,–,–,–,54.4,–,Scp1 DSF=–
SMILES,STEP inh,Scp1 inh,DNMT1 inh,NadD block,SUMO1 PPI mod,LMPTP block,Scp1 confirm,MG interference,others
CCN(CC(=O)NCc1cccs1)C(=O)COc1ccc(C(C)=O)cc1,–,59.0,–,–,–,–,–,–,
O=C1/C(=C\c2ccc(O)cc2)SC(=S)N1c1cccnc1,–,98,–,31,–,–,–,–,
COc1ccc(CNC(=O)CCn2nc(C)c3c(C)n(-c4ccccc4)nc3c2=O)c(OC)c1,–,–,–,–,–,–,·,·,
Cc1ccc(C)c(NC(=O)CN(C)C(=O)c2cc(-c3cccs3)nn2-c2ccccc2)c1,–,56.4,–,–,–,–,–,–,
Cc1ccc(N=C2NC(=O)CS2)cc1,–,–,–,–,–,–,·,·,
COc1ccc(OC)c(-c2nc3ccccc3nc2-c2ccccc2)c1,–,58.5,–,–,–,–,–,–,
O=C(CN1CCN(c2ccc(Cl)cc2[N+](=O)[O-])CC1)N1CCOCC1,–,–,–,–,–,–,·,·,
COc1ccc(CNC(=O)CCCn2c(=S)[nH]c3cc4c(cc3c2=O)OCO4)cc1,–,–,–,–,–,–,·,·,
O=C(c1cc(C2CC2)nn1-c1ccccc1)N1CCN(S(=O)(=O)c2ccccc2F)CC1,–,·,–,–,–,–,·,·,
COc1ccc(NC(=O)CSc2nnc(-c3ccco3)c(-c3ccco3)n2)cc1OC,–,–,–,–,–,–,·,·,
O=C(CNC1CCCCCC1)Nc1ccccc1N1CCCCC1,–,89.9,–,–,–,–,–,–,
O=C(Nc1ccc(Br)cn1)c1coc(=O)c(Br)c1,–,69,–,–,–,–,–,–,
C[N+]1(CC2COC3(CCCCC3)O2)CCCC1 (centres undefined),–,61,–,–,–,–,–,–,
CCc1cc(C(=O)OC)c(NC(=O)CCC(=O)O)s1,–,62,–,–,–,–,–,–,
O=C(COC(=O)c1cc(Br)ccc1O)NC12CC3CC(CC(C3)C1)C2,–,61.0,–,–,–,–,–,–,
CCOC(=O)C1=CN2CCC[C@H]2CC1=O,–,–,–,–,–,–,·,·,
COc1ccccc1N1CCN(C(=O)c2cc3c(s2)CCC3)CC1,–,85,–,–,–,–,–,–,
CC(C)N1CC(C(=O)Nc2ccc(F)c(Cl)c2)CC1=O (centres undefined),–,–,–,–,–,–,·,·,
Cc1cc(Cl)ccc1OCC(=O)OC(C)C(=O)N(C)C (centres undefined),–,55.4,–,–,–,–,46.3,–,Scp1 DSF=–
COc1cc(CN2C[C@@H](CO)O[C@@H](n3cnc4c(NC(C)C)ncnc43)C2)cc(OC)c1OC,–,·,–,–,–,–,·,·,
CCCc1cc(=O)n(-c2nc3ccccc3s2)[nH]1,–,–,–,–,–,–,·,·,
C[C@H](CCC(=O)O)[C@H]1CC[C@H]2[C@@H]3CC[C@@H]4C[C@H](O)CC[C@]4(C)[C@H]3CC[C@]12C,–,58,–,–,–,–,56,–,Scp1 DSF=–

# Assay outcomes from PubChem BioAssay.
